From ChEMBL document CHEMBL4184169, “Structure-activity relationships and docking studies of synthetic 2-arylindole derivatives determined with aromatase and quinone reductase 1” (Bioorg Med Chem Lett, 2017) come the findings set out here.

Experiment [1] deals with T1, Aromatase (Homo sapiens, UniProt P11511).
T1 sequence (P11511 whole entry): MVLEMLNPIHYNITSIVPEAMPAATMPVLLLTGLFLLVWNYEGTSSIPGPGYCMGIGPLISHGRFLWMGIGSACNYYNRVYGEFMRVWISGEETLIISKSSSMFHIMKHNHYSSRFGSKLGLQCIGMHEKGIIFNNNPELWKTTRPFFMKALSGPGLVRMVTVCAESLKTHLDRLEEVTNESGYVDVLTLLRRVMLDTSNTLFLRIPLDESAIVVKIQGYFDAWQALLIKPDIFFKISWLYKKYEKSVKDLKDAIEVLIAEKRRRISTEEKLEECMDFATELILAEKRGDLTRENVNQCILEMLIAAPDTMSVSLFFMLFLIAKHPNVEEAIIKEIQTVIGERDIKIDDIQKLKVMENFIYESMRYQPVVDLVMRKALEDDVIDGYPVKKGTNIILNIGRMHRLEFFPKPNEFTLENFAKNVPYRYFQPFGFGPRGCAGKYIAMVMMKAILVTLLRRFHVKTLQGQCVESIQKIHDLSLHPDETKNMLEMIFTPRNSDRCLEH
Kind of experiment: Inhibition of CYP19A1 (unknown origin) at 50 uM preincubated with NADPH followed by DBF substrate addition after 30 mins by fluorescence based assay relative to control. The essentials: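 Aromatase inhibition was screened at 50 μM test concentration. Activity is expressed as percent inhibition relative to vehicle-treated controls.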

Experiment [2] has as its target NAD(P)H dehydrogenase [quinone] 1 (Mus musculus) (UniProt Q64669). Nature of the experiment: Induction of QR1 activity in mouse Hepa-1c1c7 cells assessed as induction ratio at 50 uM after 48 hrs by MTT assay relative to control. Type of experiment: cell-based. The procedure, abridged: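 QR1 induction is reported as the induction ratio, meaning activity relative to control, measured at a test concentration of 50 μM.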
(In general: Tetrazolium assays rely on reduction of a dye to a coloured formazan, in cell work by metabolically active cells.)

Experiment [3] addresses T1, Aromatase. Kind of experiment: Inhibition of CYP19A1 (unknown origin) preincubated with NADPH followed by DBF substrate addition after 30 mins by fluorescence based assay.
Experiment [4] has as its target NAD(P)H dehydrogenase [quinone] 1 (Mus musculus) (UniProt Q64669). Nature of the experiment: Induction of QR1 activity in mouse Hepa-1c1c7 cells assessed as drug concentration required to double enzyme activity after 48 hrs by MTT assay. Type of experiment: cell-based. The procedure, abridged: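 CD is the concentration that doubles QR1 activity. It was determined only for compounds whose induction ratio at 50 μM exceeded 2.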

Chain of NAD(P)H dehydrogenase [quinone] 1 (Mus musculus) (Q64669 whole entry): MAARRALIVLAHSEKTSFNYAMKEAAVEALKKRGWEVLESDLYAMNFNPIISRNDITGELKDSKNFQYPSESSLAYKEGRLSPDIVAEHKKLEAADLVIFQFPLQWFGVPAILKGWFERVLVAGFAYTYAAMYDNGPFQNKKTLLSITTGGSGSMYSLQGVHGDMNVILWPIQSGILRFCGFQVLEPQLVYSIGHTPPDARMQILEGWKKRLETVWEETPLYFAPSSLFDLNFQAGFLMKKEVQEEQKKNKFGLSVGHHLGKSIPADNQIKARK

Broadly, the inhibition is the share of the control response that was lost under treatment. With `Clc1ccc(-c2cc3ccccc3[nH]2)cc1Cl`, the inhibition at 50 µM against Aromatase [1] was determined as 22.6%. For the same molecule, in experiment [2], the Ratio stood at 0.57.

Molecule `COc1cccc(-c2cc3ccccc3[nH]2)c1` showed an inhibition at 50 µM against Aromatase [1] of 48.4%. Moreover, the Ratio in experiment [2] is 1.3.

`Clc1ccccc1-c1cc2ccccc2[nH]1`: the inhibition at 50 µM at Aromatase [1] came out at 21.5%. Besides, in experiment [2], the Ratio stood at 1.4.

Usually IC50 stands for the concentration at which inhibition is half-maximal. A lower IC50 goes with higher potency. `N#Cc1ccc2[nH]c(-c3cccnc3)cc2c1`: half-maximal inhibition against Aromatase [3] (IC50) required 11.5 µM. The CD in experiment [4] came out at 31.2 µM. Besides, at Aromatase [1], the inhibition at 50 µM came to 93.7%. The Ratio in experiment [2] worked out at 2.1.

`Clc1ccc2cc(-c3ccccc3)[nH]c2c1`: the CD in experiment [4] worked out at 6.8 µM. The same molecule gave an inhibition at 50 µM at Aromatase [1] of 13.6%. For the same molecule, the Ratio in experiment [2] came to 4.25.

For the molecule `Clc1ccc(-c2cc3ccccc3[nH]2)cc1`, the CD in experiment [4] was 2.75 µM. This molecule also had an inhibition at 50 µM against Aromatase [1] of 15.8%.

Regarding `Clc1cccc(-c2cc3ccccc3[nH]2)c1`, the CD in experiment [4] came to 2.17 µM. The same molecule yielded an inhibition at 50 µM on Aromatase [1] of 24.1%. Further, the Ratio in experiment [2] is 5.2.

For the molecule `c1ccc(C2Cc3ccccc3N2)cc1` (stereo not drawn), testing at 50 µM against Aromatase [1] gave an inhibition of 49%. In addition, in experiment [2], the Ratio amounted to 1.8.

As to `Cn1c(-c2ccccc2)cc2ccccc21`, the inhibition at 50 µM against Aromatase [1] stood at 0%. Besides, in experiment [2], the Ratio stood at 0.5.

Take `O=[N+]([O-])c1ccc2[nH]c(-c3cccnc3)cc2c1`: on Aromatase [1], 50 µM produced 27.9% inhibition. In addition, in experiment [2], the Ratio worked out at 1.7.

In turn, `C(=N\OCc1ccccc1)/c1c(-c2ccccc2)[nH]c2ccccc12` gave an inhibition at 50 µM on Aromatase [1] of 23.2%. Further, the Ratio in experiment [2] turned out to be 0.5.

As for `Cn1c(-c2ccc(Cl)c(Cl)c2)cc2ccccc21`, the CD in experiment [4] amounted to 2.1 µM. Further, the inhibition at 50 µM at Aromatase [1] was found to be 20%. In experiment [2], the Ratio turned out to be 4.4.

On Aromatase [1], `O=[N+]([O-])c1ccc2[nH]c(-c3ccc(Cl)c(Cl)c3)cc2c1` showed an inhibition at 50 µM of 7.59%. Further, the Ratio in experiment [2] is 1.07.

`COc1cc(OC)cc(-c2cc3ccccc3[nH]2)c1`: in experiment [4], the CD came to 1.12 µM. Further, the inhibition at 50 µM at Aromatase [1] was found to be 9.18%. The Ratio in experiment [2] amounted to 3.75.

The molecule `Fc1cc(F)cc(-c2cc3ccccc3[nH]2)c1` gave an inhibition at 50 µM on Aromatase [1] of 11%. For the same molecule, the Ratio in experiment [2] is 0.58.

As to `Cn1c(-c2ccc(Cl)c(Cl)c2)cc2cc([N+](=O)[O-])ccc21`, 50 µM produced 34% inhibition at Aromatase [1]. In addition, in experiment [2], the Ratio is 1.56.

At Aromatase [1], `c1ccc(Cn2c(-c3ccccc3)cc3ccccc32)cc1` registered an inhibition at 50 µM of 0%. Besides, the Ratio in experiment [2] came out at 0.37.

In the case of `N#Cc1ccc2[nH]c(-c3ccccc3)cc2c1`, 3.34 µM corresponded to half-maximal inhibition against Aromatase [3] (IC50). The inhibition at 50 µM at Aromatase [1] was determined as 82.3%. Also, the Ratio in experiment [2] is 1.06.

Molecule `COc1ccc2ccc(-c3cc4ccccc4[nH]3)cc2c1` yielded an inhibition at 50 µM on Aromatase [1] of 0.07%. Also, in experiment [2], the Ratio is 0.74.

At Aromatase [3], `Cn1c(-c2ccccc2)cc2cc([N+](=O)[O-])ccc21` had an IC50 of 3.88 µM. 50 µM produced 77% inhibition against Aromatase [1]. Moreover, in experiment [2], the Ratio turned out to be 0.89.

On Aromatase [1], `Cc1ccc2cc(-c3ccccc3)[nH]c2c1` came in with an inhibition at 50 µM of 32.4%. In addition, the Ratio in experiment [2] was determined as 1.

With `Cc1ccccc1-c1cc2cc([N+](=O)[O-])ccc2[nH]1`, on Aromatase [3], the IC50 came to 6.87 µM. In addition, at Aromatase [1], the inhibition at 50 µM came out at 71.5%. The Ratio in experiment [2] is 0.78.

Take `Nc1ccccc1C#Cc1cc(F)cc(F)c1`: 50 µM produced 9.27% inhibition against Aromatase [1]. Also, the Ratio in experiment [2] is 1.48.

Molecule `Cc1ccccc1-c1cc2ccccc2[nH]1` came in with an inhibition at 50 µM on Aromatase [1] of 27.1%. Further, the Ratio in experiment [2] was determined as 0.54.

`c1ccc(-c2nc3ccccc3[nH]2)cc1` showed an inhibition at 50 µM against Aromatase [1] of 7.64%.

For the molecule `Cn1c(-c2ccc(Cl)c(Cl)c2)cc2cc(N)ccc21`, the CD in experiment [4] was 46.7 µM. At Aromatase [1], this molecule returned an inhibition at 50 µM of 42%. For the same molecule, the Ratio in experiment [2] came to 2.14.

At Aromatase [1], `COc1ccc(-c2cc3ccccc3[nH]2)cc1` showed an inhibition at 50 µM of 0%. In experiment [2], the Ratio came to 1.56.

In the case of `Fc1ccc(-c2cc3ccccc3[nH]2)cc1`, in experiment [4], the CD is 17.8 µM. On Aromatase [1], this molecule registered an inhibition at 50 µM of 21.8%. In experiment [2], the Ratio was 2.73.

Consider `FC(F)(F)Oc1ccc(-c2cc3ccccc3[nH]2)cc1`, for which the CD in experiment [4] amounted to 29.1 µM. The molecule also displayed an inhibition at 50 µM against Aromatase [1] of 1.86%. Besides, in experiment [2], the Ratio was found to be 2.48.

As to `Cc1ccc(-c2cc3ccccc3[nH]2)cc1`, in experiment [4], the CD was found to be 6.4 µM. In addition, at Aromatase [1], the inhibition at 50 µM was found to be 9.33%. Besides, the Ratio in experiment [2] turned out to be 5.2.

Consider `C#CCn1c(-c2ccccc2)cc2ccccc21`, for which 50 µM produced 26.3% inhibition on Aromatase [1]. In experiment [2], the Ratio turned out to be 0.87.

Regarding `c1cncc(-c2cc3ccccc3[nH]2)c1`, the IC50 against Aromatase [3] amounted to 3.05 µM. The inhibition at 50 µM against Aromatase [1] amounted to 81.5%. For the same molecule, the Ratio in experiment [2] amounted to 1.14.

With `CCCCCc1ccc(-c2cc3ccccc3[nH]2)cc1`, 50 µM produced 0% inhibition on Aromatase [1]. Also, the Ratio in experiment [2] is 0.78.

Turning to `CC(C)(C)OC(=O)n1c(-c2ccccc2)cc2ccccc21`, on Aromatase [1], the inhibition at 50 µM came to 11.9%. Further, the Ratio in experiment [2] came out at 1.

In turn, `Nc1ccc2[nH]c(-c3ccccc3)cc2c1` had an inhibition at 50 µM at Aromatase [1] of 41.4%. Also, the Ratio in experiment [2] is 0.72.

For the molecule `CN(C)c1ccc(-c2cc3ccccc3[nH]2)cc1`, at Aromatase [1], 50 µM produced 0% inhibition. Also, the Ratio in experiment [2] came to 1.21.

Take `O=[N+]([O-])c1ccc2[nH]c(-c3ccccc3)cc2c1`: the IC50 on Aromatase [3] came to 9 µM. For the same molecule, the CD in experiment [4] amounted to 5.76 µM. The molecule further yielded an inhibition at 50 µM against Aromatase [1] of 77.7%. Further, the Ratio in experiment [2] turned out to be 3.92.

With `O/N=C/c1c(-c2ccccc2)[nH]c2ccccc12`, the CD in experiment [4] is 11.7 µM. The molecule also had an inhibition at 50 µM against Aromatase [1] of 40.4%. Also, the Ratio in experiment [2] was determined as 3.1.

On to `Brc1ccc(-c2cc3ccccc3[nH]2)cc1`, for which the CD in experiment [4] is 5.1 µM. This molecule also registered an inhibition at 50 µM against Aromatase [1] of 4.8%. Further, the Ratio in experiment [2] is 2.8.

Take `CO/N=C/c1c(-c2ccccc2)[nH]c2ccccc12`: the inhibition at 50 µM against Aromatase [1] was determined as 24.7%. In addition, the Ratio in experiment [2] stood at 1.3.

With `Nc1ccc(-c2cc3ccccc3[nH]2)cc1`, the inhibition at 50 µM on Aromatase [1] worked out at 46.2%. For the same molecule, in experiment [2], the Ratio was determined as 0.56.

For the molecule `Nc1cccc(-c2cc3ccccc3[nH]2)c1`, in experiment [4], the CD worked out at 18.4 µM. Testing at 50 µM at Aromatase [1] gave an inhibition of 26.7%. In addition, the Ratio in experiment [2] was determined as 2.7.

`Clc1ccc2[nH]c(-c3ccccc3)cc2c1` had an IC50 against Aromatase [3] of 22.8 µM. Further, the CD in experiment [4] amounted to 5.5 µM. Further, the inhibition at 50 µM on Aromatase [1] came out at 70.5%. In experiment [2], the Ratio was 5.1.

The molecule `c1ccc(-c2cc3ccccc3[nH]2)cc1` [2-PHENYL-1H-INDOLE] gave an inhibition at 50 µM on Aromatase [1] of 27.8%.

In the case of `c1ccc2[nH]c(-c3ccsc3)cc2c1`, testing at 50 µM against Aromatase [1] gave an inhibition of 22%. In addition, in experiment [2], the Ratio came to 0.67.

In turn, `Brc1ccc2[nH]c(-c3ccccc3)cc2c1` showed an IC50 at Aromatase [3] of 39.7 µM. The CD in experiment [4] came to 6.76 µM. The same molecule had an inhibition at 50 µM at Aromatase [1] of 58.1%. Besides, the Ratio in experiment [2] turned out to be 5.5.

For the molecule `COCn1c(-c2ccccc2)cc2ccccc21`, at 50 µM the inhibition against Aromatase [1] was 20.2%. Moreover, the Ratio in experiment [2] was 1.9.

Take `Nc1ccc2[nH]c(-c3ccc(Cl)c(Cl)c3)cc2c1`: in experiment [4], the CD amounted to 10.3 µM. The same molecule came in with an inhibition at 50 µM on Aromatase [1] of 21.4%. Besides, the Ratio in experiment [2] was 4.9.
